Tests used:
Dihydrofolate reductase = target: T1, Dihydrofolate reductase (Bos taurus, UniProt P00376); assay: Inhibition of bovine liver DHFR preincubated for 2 mins followed by addition of FH2 as substrate and NADPH
T1 sequence (P00376 whole entry): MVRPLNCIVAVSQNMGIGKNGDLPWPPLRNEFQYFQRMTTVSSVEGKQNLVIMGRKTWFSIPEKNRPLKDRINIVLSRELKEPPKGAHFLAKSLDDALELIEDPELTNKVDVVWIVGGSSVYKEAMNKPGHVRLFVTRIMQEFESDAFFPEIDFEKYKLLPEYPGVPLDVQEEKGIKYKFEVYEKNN

[1] = Growth inhibition of human K562 cells at 10 uM after 48 hrs by SRB assay relative to control; type: functional; conditions: K562, 48 h, read-out: GI
Method in brief: (§1)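 NCI 60-cell-line panel, nine tumor subpanels; compounds tested at a single dose of 10 μM in the primary screen.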

[2] = Growth inhibition of human MOLT4 cells at 10 uM after 48 hrs by SRB assay relative to control; type: functional; conditions: MOLT-4, 48 h, read-out: GI; method in brief: as §1
[3] = Growth inhibition of human RPMI8226 cells at 10 uM after 48 hrs by SRB assay relative to control; type: functional; conditions: RPMI-8226, 48 h, read-out: GI; method in brief: as §1
[4] = Growth inhibition of human SR cells at 10 uM after 48 hrs by SRB assay relative to control; type: functional; conditions: read-out: GI
Method in brief: (§2)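 Primary screen across the full NCI 60 human tumour cell line panel, which covers nine tumour subpanels. A single dose of 10 μM was applied to each line, and growth was recorded for each cell line.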

[5] = Growth inhibition of human HOP92 cells at 10 uM after 48 hrs by SRB assay relative to control; type: functional; conditions: HOP-92, 48 h, read-out: GI; method in brief: as §1
[6] = Growth inhibition of human NCI-H23 cells at 10 uM after 48 hrs by SRB assay relative to control; type: functional; conditions: NCI-H23, 48 h, read-out: GI; method in brief: as §1
[7] = Growth inhibition of human HCT116 cells at 10 uM after 48 hrs by SRB assay relative to control; type: functional; conditions: HCT-116, 48 h, read-out: GI; method in brief: as §1
[8] = Growth inhibition of human HT-29 cells at 10 uM after 48 hrs by SRB assay relative to control; type: functional; conditions: HT-29, 48 h, read-out: GI; method in brief: as §1
[9] = Growth inhibition of human SW620 cells at 10 uM after 48 hrs by SRB assay relative to control; type: functional; conditions: SW-620, 48 h, read-out: GI; method in brief: as §2
[10] = Growth inhibition of human SF268 cells at 10 uM after 48 hrs by SRB assay relative to control; type: functional; conditions: SF-268, 48 h, read-out: GI; method in brief: as §1
[11] = Growth inhibition of human SF539 cells at 10 uM after 48 hrs by SRB assay relative to control; type: functional; conditions: SF-539, 48 h, read-out: GI; method in brief: as §1
[12] = Growth inhibition of human SNB75 cells at 10 uM after 48 hrs by SRB assay relative to control; type: functional; conditions: SNB-75, 48 h, read-out: GI; method in brief: as §2
[13] = Growth inhibition of human LOXIMVI cells at 10 uM after 48 hrs by SRB assay relative to control; type: functional; conditions: LOX IMVI, read-out: GI; method in brief: as §1
[14] = Growth inhibition of human SK-MEL-28 cells at 10 uM after 48 hrs by SRB assay relative to control; type: functional; conditions: SK-MEL-28, 48 h, read-out: GI; method in brief: as §2
[15] = Growth inhibition of human SK-MEL-5 cells at 10 uM after 48 hrs by SRB assay relative to control; type: functional; conditions: SK-MEL-5, 48 h, read-out: GI; method in brief: as §2
[16] = Growth inhibition of human UACC257 cells at 10 uM after 48 hrs by SRB assay relative to control; type: functional; conditions: UACC-257, 48 h, read-out: GI; method in brief: as §2
[17] = Growth inhibition of human UACC62 cells at 10 uM after 48 hrs by SRB assay relative to control; type: functional; conditions: UACC-62, 48 h, read-out: GI; method in brief: as §2
[18] = Growth inhibition of human IGROV1 cells at 10 uM after 48 hrs by SRB assay relative to control; type: functional; conditions: IGROV-1, 48 h, read-out: GI; method in brief: as §1
[19] = Growth inhibition of human OVCAR3 cells at 10 uM after 48 hrs by SRB assay relative to control; type: functional; conditions: OVCAR-3, 48 h, read-out: GI; method in brief: as §1
[20] = Growth inhibition of human OVCAR4 cells at 10 uM after 48 hrs by SRB assay relative to control; type: functional; conditions: OVCAR-4, 48 h, read-out: GI; method in brief: as §1
[21] = Growth inhibition of human A498 cells at 10 uM after 48 hrs by SRB assay relative to control; type: functional; conditions: A498, 48 h, read-out: GI; method in brief: as §1
[22] = Growth inhibition of human ACHN cells at 10 uM after 48 hrs by SRB assay relative to control; type: functional; conditions: read-out: GI; method in brief: as §1
[23] = Growth inhibition of human Caki1 cells at 10 uM after 48 hrs by SRB assay relative to control; type: functional; conditions: CAKI-1, 48 h, read-out: GI; method in brief: as §1
[24] = Growth inhibition of human UO31 cells at 10 uM after 48 hrs by SRB assay relative to control; type: functional; conditions: UO-31, 48 h, read-out: GI; method in brief: as §2
[25] = Growth inhibition of human MCF7 cells at 10 uM after 48 hrs by SRB assay relative to control; type: functional; conditions: MCF7, 48 h, read-out: GI; method in brief: as §1
[26] = Growth inhibition of human BT549 cells at 10 uM after 48 hrs by SRB assay relative to control; type: functional; conditions: BT-549, 48 h, read-out: GI; method in brief: as §1
Cancer cell lines [27] = assay: Potency index, ratio of 5-fluorouracil GI50 to compound GI50 for human breast cancer cells; type: functional
Method in brief: (§3)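 GI50 for each cell line came from NCI panel testing over a 5-log dose range, with 5-fluorouracil tested alongside as the reference drug. The index relates the 5-fluorouracil GI50 to the compound GI50 within each tumour subpanel.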

Cancer cell lines [28] = assay: Potency index, ratio of 5-fluorouracil GI50 to compound GI50 for human prostate cancer cells; type: functional; method in brief: as §3
Cancer cell lines [29] = assay: Potency index, ratio of 5-fluorouracil GI50 to compound GI50 for human renal cancer cells; type: functional; method in brief: as §3
Cancer cell lines [30] = assay: Potency index, ratio of 5-fluorouracil GI50 to compound GI50 for human CNS cancer cells; type: functional; method in brief: as §3
[31] = Growth inhibition of human CNS cancer cells after 48 hrs by SRB assay; type: functional; conditions: Cancer cell lines
Method in brief: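 Five-log dose range against NCI tumor cell lines, monitoring GI50, TGI and LC50 for each cell line; MG-MID values derived across the panel; 5-fluorouracil positive control.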

[32] = Growth inhibition of human leukemia cells after 48 hrs by SRB assay; type: functional; conditions: Leukemia cell
Method in brief: (§4)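 Follow-up NCI panel testing over a 5-log dose range for each cell line. GI50, TGI and LC50 were monitored, with 5-fluorouracil run as the positive control. Values are grouped by tumour subpanel.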

[33] = Growth inhibition of human prostate cancer cells after 48 hrs by SRB assay; type: functional; conditions: Cancer cell lines; method in brief: as §4
[34] = Growth inhibition of human breast cancer cells after 48 hrs by SRB assay; type: functional; conditions: Cancer cell lines; method in brief: as §4

Molecule `COc1ccc(-n2c(SCc3cc(OC)c(OC)c(OC)c3)nc3ccc(C)cc3c2=O)cc1` has an IC50 (Dihydrofolate reductase) of 10 µM, an inhibition of growth at 10 µM [1] of 83.1% and an inhibition of growth at 10 µM [2] of 44%. The inhibition of growth at 10 µM [3] was < 10%, the inhibition of growth at 10 µM [4] was 77% and the inhibition of growth at 10 µM [5] was < 10%. It also gave an inhibition of growth at 10 µM [6] of 30.1%, an inhibition of growth at 10 µM [7] of 65.1% and an inhibition of growth at 10 µM [8] of 78.1%. It also gave an inhibition of growth at 10 µM [9] of 50.7%, an inhibition of growth at 10 µM [10] of 19.4% and an inhibition of growth at 10 µM [11] of 22.3%. It also gave an inhibition of growth at 10 µM [12] of 55.6%, an inhibition of growth at 10 µM [13] of 37% and an inhibition of growth at 10 µM [14] of 26%. For the same molecule, the inhibition of growth at 10 µM [15] was 45.2%, the inhibition of growth at 10 µM [16] was 22.7% and the inhibition of growth at 10 µM [17] was 43.3%. For the same molecule, the inhibition of growth at 10 µM [18] was 38%, the inhibition of growth at 10 µM [19] was 40.1% and the inhibition of growth at 10 µM [20] was 32.8%. It also gave an inhibition of growth at 10 µM [21] of 62%, an inhibition of growth at 10 µM [22] of 33.3% and an inhibition of growth at 10 µM [23] of 45.8%. The inhibition of growth at 10 µM [24] was 52.8%, the inhibition of growth at 10 µM [25] was 75.2% and the inhibition of growth at 10 µM [26] was 28.6%. For the same molecule, the RatioGI50 (Cancer cell lines [27]) was 2 - 10, the RatioGI50 (Cancer cell lines [28]) was 2 - 10 and the RatioGI50 (Cancer cell lines [29]) was 2 - 10. For the same molecule, the RatioGI50 (Cancer cell lines [30]) was 2 - 10, the GI50 [31] was 30.9 µM and the LC50 (lethal concentration, 50% net cell kill) [31] was > 100 µM. The TGI [31] was > 100 µM, the GI50 [32] was 3.4 µM and the TGI [32] was 90.2 µM. For the same molecule, the CC50 ([32]; read-out: LC50 (the source's name)) was > 100 µM, the GI50 [33] was 52.8 µM and the LC50 (concentration killing 50% of cells) [33] was > 100 µM. For the same molecule, the TGI [33] was > 100 µM, the GI50 [34] was 5.3 µM and the LC50 [34] was > 100 µM. For the same molecule, the TGI [34] was 91.4 µM.

From ChEMBL document CHEMBL3860041, “Synthesis, biological evaluation and molecular modeling study of some new methoxylated 2-benzylthio-quinazoline-4(3H)-ones as nonclassical antifolates” (Bioorg Med Chem Lett, 2016)
